Measured values from different studies.
Protocols differ between the studies behind these lines.
Cell line: NCI-H460
Observed: cell growth or viability

SMILES | test | conditions | quantity | result
N.N.[Cl][Pt][Cl] | MTT | 72 h | IC50 | 2 µM
N.N.[Cl][Pt][Cl] | – | 24 h | IC50 | 50.5 µM
C1COCCN1.COc1ccc(/C=C\c2cc(I)c(OC)c(I)c2)cc1OP(=O)(O)O | SRB | 48 h | GI50 | 0.033 µg/mL
N.N.[Cl][Pt][Cl] | – | – | IC50 | 19 µM
COc1cc([C@@H]2c3cc4c(cc3[C@H](O)[C@H]3COC(=O)[C@H]23)OCO4)cc(OC)c1OC | MTT | 72 h | EC50 | 0.0002 µM
Cc1cccc(-n2ncc(Cl)c(Cl)c2=O)c1 | resazurin | 96 h | IC50 | 1.5 µM
CN1C[C@H](C(=O)N[C@]2(C)O[C@@]3(O)[C@@H]4CCCN4C(=O)[C@H](Cc4ccccc4)N3C2=O)C=C2c3cccc4[nH]cc(c34)C[C@H]21 | MTT | 72 h | EC50 | ~25 µM
C=C(C)[C@@H]1CC[C@]2(CO)CC[C@]3(C)[C@H](CC[C@@H]4[C@@]5(C)CC[C@H](O)C(C)(C)[C@@H]5CC[C@]43C)[C@@H]12 | – | 48 h | IC50 | 11.5 µM
